{"source": "paper PMC7115534", "about": "(Peptides, 2009)", "key": {"Sindbis virus": {"system": "Sindbis virus", "test": "Antiviral activity in Vero cells, Sindbis virus", "assay_type": "cell-based", "details": "read-out: EC50 Sindbis virus"}, "Vero cells": {"system": "Vero cells", "details": "microscopic alteration of cell morphology"}, "Reovirus-1": {"system": "Reovirus-1", "test": "Antiviral activity in Vero cells, reovirus-1", "assay_type": "cell-based", "details": "read-out: EC50 Reovirus-1"}, "Para-influenza-3 virus": {"system": "Para-influenza-3 virus", "test": "Antiviral activity in Vero cells, para-influenza-3", "assay_type": "cell-based", "details": "read-out: EC50 Para-influenza-3 virus"}, "Punta Toro virus": {"system": "Punta Toro virus", "test": "Antiviral activity in Vero cells, Punta Toro virus", "assay_type": "cell-based", "details": "read-out: EC50 Punta Toro virus"}, "in vitro": {"test": "in vitro", "details": "dog"}, "MDCK cells": {"system": "MDCK cells", "details": "microscopic alteration of cell morphology"}, "Influenza B": {"system": "Influenza B", "test": "Anti-influenza B activity in MDCK cells", "assay_type": "cell-based", "details": "Influenza B virus"}, "[1]": {"system": "Clematis montana lectin (CML)", "test": "Hemagglutination inhibition assay", "assay_type": "biochemical", "how_it_was_run": "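Sugars were serially diluted 2-fold and mixed with an equal volume of lectin at 8 hemagglutination units. After 30 min at room temperature, 2% rabbit erythrocyte suspension was added in U-bottom wells. Plates were read after 1 h. The endpoint was the minimum sugar concentration in the final mixture giving complete inhibition; lectin dilutions were made in 0.15 M NaCl.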"}, "L929 cells": {"system": "L929 cells", "test": "Effect of carbohydrates and caspase inhibitors on CML-induced L929 cell death", "assay_type": "cell-based, murine", "details": "24 h; for effect of carbohydrate pre-incubation on CML-induced L929 cell death: 1 pM CML pre-incubated with sugar at 37 °C for 30 min, MTT; for effect of caspase inhibitor on CML-induced L929 apoptosis: 20 μM, 1 h prior to CML", "how_it_was_run": "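Murine L929 fibroblasts in DMEM with 10% FBS and nonessential amino acids at 37 °C, 5% CO2, were seeded at 1 × 10^5 cells/well for 24 h. Caspase inhibitors (pan-caspase z-VAD-fmk, caspase-3 z-DEVD-fmk, caspase-8 z-IETD-fmk; 20 μmol/l) were added 1 h before lectin, then cells were incubated 24 h. MTT was read at 490 nm as % growth inhibition versus control and blank; n = 5.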"}, "HIV-2 (strain ROD)": {"system": "HIV-2 (strain ROD)", "details": "CEM cells; cited from earlier work"}, "HIV-1 (IIIB)": {"system": "HIV-1 (IIIB)", "details": "CEM cells; cited from earlier work"}, "[2]": {"details": "read-out: Antiviral EC50 Influenza B MTS"}, "[3]": {"details": "read-out: Antiviral EC50 Influenza B Visual CPE Score"}}, "note": "Read-outs that look alike come from different tables or passages of the source. Where a SMILES comes first, the peptide text is derived from it. The star is where a group is joined. Cbz = O=C(OCc1ccccc1)*; CH2F = FC*"}
{"compound": "Nc1ncnc2c1ncn2C[C@H](O)CO", "note": "[(S)-DHPA]", "values": [{"measurement": "EC50", "setting": "Sindbis virus", "result": "> 250", "unit": "µM"}, {"measurement": "Minimum cytotoxic concentration", "setting": "Vero cells", "result": ">250", "unit": "µM"}, {"measurement": "EC50", "setting": "Reovirus-1", "result": "> 250", "unit": "µM"}, {"measurement": "EC50", "setting": "Para-influenza-3 virus", "result": "> 250", "unit": "µM"}, {"measurement": "EC50", "setting": "Punta Toro virus", "result": "> 250", "unit": "µM"}]}
{"compound": "NC12CC3CC(CC(C3)C1)C2", "note": "[Amantadine]", "values": [{"measurement": "CC50", "setting": "in vitro", "result": "> 1000", "unit": "µM"}, {"measurement": "Cytotoxicity Minimum cytotoxic concentration", "setting": "MDCK cells", "result": ">1000", "unit": "µM"}, {"measurement": "EC50", "setting": "Influenza B; [2]", "result": "> 1000", "unit": "µM"}, {"measurement": "EC50", "setting": "Influenza B; [3]", "result": "> 1000", "unit": "µM"}]}
{"compound": "OC[C@H]1O[C@H](O[C@@H]2C(O)O[C@H](CO)[C@@H](O)[C@@H]2O)[C@@H](O)[C@@H](O)[C@@H]1O", "note": "(stereo partly drawn) [Man-a(1,2)-Man]", "values": [{"measurement": "inhibition of CML agglutination of rabbit erythrocytes (in words)", "setting": "[1]", "result": "slightly inhibitory"}]}
{"compound": "OC[C@H]1O[C@H](O[C@H]2[C@H](O)[C@@H](CO)OC(O)[C@H]2O)[C@@H](O)[C@@H](O)[C@@H]1O", "note": "(stereo partly drawn) [Man-a(1,3)-Man]", "values": [{"measurement": "inhibition of CML agglutination of rabbit erythrocytes (in words)", "setting": "[1]", "result": "slightly inhibitory"}]}
{"compound": "OC[C@H]1O[C@H](OC[C@H]2OC(O)[C@@H](O)[C@@H](O[C@H]3O[C@H](CO)[C@@H](O)[C@H](O)[C@@H]3O)[C@@H]2O)[C@@H](O)[C@@H](O)[C@@H]1O", "note": "(stereo partly drawn) [Man-a(1,3:1,6)-mannotriose]", "values": [{"measurement": "Minimum inhibitory concentration (MIC)", "setting": "[1]; complete inhibition of 8 hemagglutination units of CML, rabbit erythrocytes", "result": 2500, "unit": "µM"}, {"measurement": "effect of carbohydrate pre-incubation on CML-induced L929 cell death", "setting": "L929 cells", "result": "the cell inhibitory ratio was abruptly decreased"}]}
{"compound": "OC[C@H]1O[C@H](OC[C@H]2OC(O)[C@@H](O)[C@@H](O)[C@@H]2O)[C@@H](O)[C@@H](O)[C@@H]1O", "note": "(stereo partly drawn) [Man-a(1,6)-Man]", "values": [{"measurement": "inhibition of CML agglutination of rabbit erythrocytes (in words)", "setting": "[1]", "result": "slightly inhibitory"}, {"measurement": "effect of carbohydrate pre-incubation on CML-induced L929 cell death", "setting": "L929 cells", "result": "slightly more effective inhibitor than Man-a(1,3:1,6)-mannotriose"}]}
{"compound": "CCC(CC)O[C@@H]1C=C(C(=O)O)C[C@H](N)[C@H]1NC(C)=O", "note": "[Oseltamivir Carboxylate]", "values": [{"measurement": "CC50", "setting": "in vitro", "result": "> 100", "unit": "µM"}, {"measurement": "Cytotoxicity Minimum cytotoxic concentration", "setting": "MDCK cells", "result": ">100", "unit": "µM"}, {"measurement": "EC50", "setting": "Influenza B; [2]", "result": 15, "unit": "µM"}, {"measurement": "EC50", "setting": "Influenza B; [3]", "result": 8, "unit": "µM"}]}
{"compound": "NC(=O)c1ncn([C@@H]2O[C@H](CO)[C@@H](O)[C@H]2O)n1", "note": "[Ribavirin]", "values": [{"measurement": "EC50", "setting": "Sindbis virus", "result": "> 250", "unit": "µM"}, {"measurement": "Minimum cytotoxic concentration", "setting": "Vero cells", "result": ">250", "unit": "µM"}, {"measurement": "EC50", "setting": "Reovirus-1", "result": 250, "unit": "µM"}, {"measurement": "Cytotoxicity Minimum cytotoxic concentration", "setting": "MDCK cells", "result": ">100", "unit": "µM"}, {"measurement": "EC50", "setting": "Influenza B; [2]", "result": 4.3, "unit": "µM"}, {"measurement": "EC50", "setting": "Influenza B; [3]", "result": 9, "unit": "µM"}]}
{"compound": "CC(N)C12CC3CC(CC(C3)C1)C2", "note": "(stereo not drawn) [Rimantadine]", "values": [{"measurement": "CC50", "setting": "in vitro", "result": 525, "unit": "µM"}, {"measurement": "Cytotoxicity Minimum cytotoxic concentration", "setting": "MDCK cells", "result": 1000, "unit": "µM"}, {"measurement": "EC50", "setting": "Influenza B; [2]", "result": "> 200", "unit": "µM"}, {"measurement": "EC50", "setting": "Influenza B; [3]", "result": "> 200", "unit": "µM"}]}
{"compound": "COC(=O)CC[C@H](NC(=O)[C@H](CC(=O)OC)NC(=O)OCc1ccccc1)C(=O)N[C@H](C(=O)N[C@@H](CC(=O)OC)C(=O)CF)C(C)C", "note": "[z-DEVD-fmk]", "values": [{"measurement": "effect of caspase inhibitor on CML-induced L929 apoptosis", "setting": "L929 cells", "result": "partially blocked apoptosis"}]}
{"compound": "CC[C@H](C)[C@H](NC(=O)OCc1ccccc1)C(=O)N[C@@H](CCC(=O)OC)C(=O)N[C@H](C(=O)N[C@@H](CC(=O)OC)C(=O)CF)[C@@H](C)O", "note": "[z-IETD-fmk] (Cbz-IE(OMe)TD(OMe)-CH2F)", "values": [{"measurement": "effect of caspase inhibitor on CML-induced L929 apoptosis", "setting": "L929 cells", "result": "partially blocked apoptosis"}]}
{"compound": "COC(=O)C[C@H](NC(=O)[C@H](C)NC(=O)[C@@H](NC(=O)OCc1ccccc1)C(C)C)C(=O)CF", "note": "[z-VAD-fmk] (Cbz-Val-Ala-Asp(OMe)-CH2F)", "values": [{"measurement": "effect of caspase inhibitor on CML-induced L929 apoptosis", "setting": "L929 cells", "result": "partially blocked apoptosis"}]}
{"compound": "Galanthus nivalis agglutinin [GNA]", "values": [{"measurement": "EC50 HIV-2", "setting": "HIV-2 (strain ROD)", "result": 0.78, "unit": "µg/mL"}, {"measurement": "EC50 HIV-1", "setting": "HIV-1 (IIIB)", "result": 0.92, "unit": "µg/mL"}]}
{"compound": "Lycoris radiate agglutinin [LRA]", "values": [{"measurement": "EC50 HIV-2", "setting": "HIV-2 (strain ROD)", "result": 0.59, "unit": "µg/mL"}, {"measurement": "EC50 HIV-1", "setting": "HIV-1 (IIIB)", "result": 0.79, "unit": "µg/mL"}]}
{"compound": "Scilla campanulata agglutinin [SCA]", "values": [{"measurement": "EC50 HIV-2", "setting": "HIV-2 (strain ROD)", "result": 8, "unit": "µg/mL"}, {"measurement": "EC50 HIV-1", "setting": "HIV-1 (IIIB)", "result": 4.6, "unit": "µg/mL"}]}
{"compound": "thyroglobulin: a glycoprotein", "values": [{"measurement": "inhibition of CML agglutination of rabbit erythrocytes (in words)", "setting": "[1]", "result": "inhibited the agglutination"}]}
